{"source": "paper PMC4233149", "about": "(Clinical cancer research : an official journal of the …, 2014)", "key": {"[1]": {"settings": "alternate days (QOD), previously established; cited from earlier work"}, "[2]": {"settings": "read-out: mean Cmax of the no-observed-adverse-effect-level (NOAEL) dose; dogs, preclinical toxicology studies; cited from earlier work"}, "advanced solid tumors [3]": {"tested_on": "advanced solid tumors", "test": "Tumor response", "assay_type": "in vivo, human", "in_short": "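Radiological disease status was assessed by RECIST 1.1 at baseline and every 8 weeks during oral weekly dosing.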"}, "pSer9 GSK3β": {"tested_on": "pSer9 GSK3β", "test": "PD biomarker in platelet-rich plasma", "assay_type": "in vivo, human", "settings": "PRP; for mean pSer9 GSK3β signal, % of baseline levels: 200mg QW, n=11"}, "[4]": {"test": "Phase I safety and tolerability, alternate day", "assay_type": "in vivo, human", "settings": "60mg QOD", "in_short": "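Patients took 60mg tablets fasted, QOD in 28-day cycles, in expansion cohorts (CRPC, ovarian, MRI). Safety was checked at baseline, cycle 1 days 1, 2, 7, 15, 21, 27 and 28, weekly in cycle 2, then monthly. Glucose was monitored. Serum C-peptide and whole-blood HbA1c were measured at baseline and monthly. AEs were graded by CTCAE v3.0.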"}, "pThr246 PRAS40": {"tested_on": "pThr246 PRAS40", "test": "PD biomarker in platelet-rich plasma", "assay_type": "in vivo, human", "settings": "60mg QOD, PRP", "in_short": "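Platelet-rich plasma was collected at baseline and at 3, 6, 24 and 48h on oral 60mg QOD dosing. pThr246 PRAS40 was measured by MSD electrochemiluminescence assay validated to Good Clinical Practice standards. Values were expressed as percent of individual baseline, averaged per timepoint, and compared with baseline by paired t-test.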"}, "advanced solid tumors [5]": {"tested_on": "advanced solid tumors", "test": "Multiparametric functional MRI", "assay_type": "in vivo, human", "settings": "60mg QOD, one patient with ADC response", "in_short": "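Oral dosing at 60mg QOD to fasted patients in 28-day cycles. Imaging on a 1.5T MR system used DCE-MRI, DWI, 1H-MRS and ISW-MRI. Median Ktrans, ADC, tCho/water ratio and R2* were analysed. Four scans per patient: two pre-treatment (reproducibility cohort), then cycle 1 day 7±1 and day 21±4.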"}, "Permeability": {"test": "Permeability", "assay_type": "physicochemical", "settings": "across physiological pH ranges"}, "pSer473 AKT": {"tested_on": "pSer473 AKT", "settings": "cited from earlier work"}}, "note": "“And” between values parts separate entries of the source, which are not always exact repeats. Equal values may be shown once."}
{"smiles": "NC1(c2ccc(-c3nc4ccn5c(=O)[nH]nc5c4cc3-c3ccccc3)cc2)CCC1", "note": "[MK-2206]", "values": [{"measurement": "maximum tolerated dose (MTD)", "setting": "[1]", "value": 60, "unit": "mg"}, {"measurement": "Cmax", "setting": "[2]", "value": 365, "unit": "nM"}, {"measurement": "reduction in RECIST measurements of target lesions", "setting": "advanced solid tumors [3]; 150mg QW, 8 weeks, one patient with ER/PR positive, HER2 negative metastatic breast cancer, PIK3CA exon 20 mutation", "value": 22, "unit": "%"}, {"measurement": "total time on treatment", "setting": "advanced solid tumors [3]; 150mg QW, breast cancer patient, before disease progression", "value": 24, "unit": "weeks"}, {"measurement": "CA15-3 level after treatment", "setting": "advanced solid tumors [3]; 150mg QW, breast cancer patient, from 6853U/ml", "value": 4399, "unit": "U/ml"}, {"measurement": "reduction in CA15-3", "setting": "advanced solid tumors [3]; 150mg QW, same breast cancer patient", "value": "~36", "unit": "%"}, {"measurement": "duration of RECIST SD (range)", "setting": "advanced solid tumors [3]; two patients with CRPC", "value": "6.5-7.5 months"}, {"measurement": "time of maximum suppression of pSer9 GSK3β post-MK-2206", "setting": "pSer9 GSK3β; 60mg QOD", "value": 6, "unit": "h"}, {"measurement": "mean pSer9 GSK3β levels, % of baseline levels", "setting": "pSer9 GSK3β; 60mg QOD, 3h", "value": 76.8, "unit": "%"}, {"measurement": "mean pSer9 GSK3β levels, % of baseline levels", "setting": "pSer9 GSK3β; 60mg QOD, 6h", "value": 67.5, "unit": "%"}, {"measurement": "mean pSer9 GSK3β levels, % of baseline levels", "setting": "pSer9 GSK3β; 60mg QOD, 24h", "value": 102.9, "unit": "%"}, {"measurement": "mean pSer9 GSK3β signal, % of baseline levels", "setting": "pSer9 GSK3β; 24h", "value": 65.0, "unit": "%"}, {"measurement": "mean pSer9 GSK3β signal, % of baseline levels", "setting": "pSer9 GSK3β; 48h", "value": 82.3, "unit": "%"}, {"measurement": "mean pSer9 GSK3β signal, % of baseline levels", "setting": "pSer9 GSK3β; 96h", "value": 91.4, "unit": "%"}, {"measurement": "mean pSer9 GSK3β signal, % of baseline levels", "setting": "pSer9 GSK3β; 168h", "value": 117.2, "unit": "%"}, {"measurement": "C-peptide level increase during first cycle (range)", "setting": "[4]", "value": "2.7% to 495.5"}, {"measurement": "time for DLTs to resolve to baseline levels after drug interruption", "setting": "[4]", "value": "1-2 weeks"}, {"measurement": "end of cycle 1 HbA1c values", "setting": "[4]; 2 patients with baseline levels ≤6.5%", "value": "7.3% and 8.3%"}, {"measurement": "patients with increased C-peptide levels during first cycle", "setting": "[4]; 23/27", "value": 85.2, "unit": "%"}, {"measurement": "patients with HbA1c levels of ≤6.5% at baseline and end of cycle 1", "setting": "[4]; 25/29", "value": 86.2, "unit": "%"}, {"measurement": "elevated blood glucose levels, patients", "setting": "[4]; 27/38", "value": 71.1, "unit": "%"}, {"measurement": "tolerability", "setting": "[4]; 38 patients", "value": "generally well tolerated"}, {"measurement": "G3 hyperglycemia, patients", "setting": "[4]; following first cycle, 1/38", "value": 2.6, "unit": "%"}, {"measurement": "G1-2 hyperglycemia, patients", "setting": "[4]; following first cycle, 3/38", "value": 7.9, "unit": "%"}, {"measurement": "time of maximum suppression of pThr246 PRAS40 post-MK-2206", "setting": "pThr246 PRAS40", "value": 6, "unit": "h"}, {"measurement": "mean pThr246 PRAS40 levels, % of baseline levels", "setting": "pThr246 PRAS40; 3h", "value": 79.8, "unit": "%"}, {"measurement": "mean pThr246 PRAS40 levels, % of baseline levels", "setting": "pThr246 PRAS40; 6h", "value": 79.7, "unit": "%"}, {"measurement": "mean pThr246 PRAS40 levels, % of baseline levels", "setting": "pThr246 PRAS40; 24h", "value": 86.9, "unit": "%"}, {"measurement": "mean pThr246 PRAS40 levels, % of baseline levels", "setting": "pThr246 PRAS40; 48h", "value": 91.4, "unit": "%"}, {"measurement": "mean pThr246 PRAS40 levels, % of baseline levels", "setting": "pThr246 PRAS40; 48h, one outlier removed (28 patients), p=0.0019", "value": 81.9, "unit": "%"}, {"measurement": "reduction in K^trans", "setting": "advanced solid tumors [5]", "value": 20, "unit": "%"}, {"measurement": "permeability", "setting": "Permeability", "value": "high permeability"}, {"measurement": "concentration required for 70% inhibition of pSer473 AKT in whole blood", "setting": "pSer473 AKT; level identified in preclinical models as associated with antitumor activity", "value": 57, "unit": "nmol/L"}, {"measurement": "prespecified PK target for 70% inhibition of pAKT", "setting": "pSer473 AKT; plasma concentration target", "value": 56.8, "unit": "nM"}]}
